Results on 8 molecules are retold here after ChEMBL document CHEMBL1124869, “Synthesis and anti-HIV activity of several 2'-fluoro-containing pyrimidine nucleosides” (J Med Chem, 1990).

Data set [1] relates to CCRF-CEM. The data set is described as follows: Cellular toxicity was measured in CEM cells after 8 days.50 tissue culture infectious doses were used. It counts as functional, Homo sapiens.
Data set [2] concerns CCRF-CEM. The data set is described as follows: Antiviral test was performed against HIV (LAV strain) on CEM cells using 50 tissue culture infectious units. In kind it is functional. Particulars: Homo sapiens, read-out: ID50 (the source's name). A digest of the protocol:
(§1)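 CEM-SS T cells infected with HIV-1 LAV strain. Inoculum was 50 or 30 tissue culture infectious units, depending on the assay. Viral replication was read as p24 core antigen in the culture supernatant by sandwich ELISA. Activity is expressed as 50% inhibitory dose (ID50) and 50% tissue culture inhibitory dose (TCID50).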

In data set [3] the test system is CCRF-CEM. The data set is described as follows: (§2) Antiviral test was performed against HIV (LAV strain) on CEM cells using 30 tissue culture infectious units. T. It counts as functional, Homo sapiens. In short, it runs like this:
as §1

Data set [4] relates to U-937. The data set is described as follows: (§3) In vitro Antiviral activity against U937 cell lines. Particulars: Homo sapiens, read-out: ID50 (the source's name). In kind it is functional.
For data set [5], the species on record is Homo sapiens. The data set is described as follows: Bone marrow toxicity was measured against human colony forming units-granulocyte monocyte (CFU-GM), concentration is 1.0 uM. In short, it runs like this: (§4)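 Colony formation by normal human granulocyte-monocyte progenitors (CFU-GM) was scored in the presence of 0.1, 1.0 or 10.0 μM drug. Results are given as percent colony survival relative to control, mean ± deviation.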

Data set [6] is filed under the species Homo sapiens. The data set is described as follows: Bone marrow toxicity was measured against human colony forming units-granulocyte monocyte (CFU-GM), concentration is 10.0 uM. In short, it runs like this: as §4
Data set [7] concerns T-cell. The data set is described as follows: (§5) In vitro Antiviral activity against T-cell lines. It counts as functional. As to conditions: Homo sapiens, read-out: ID50 (the source's name). A digest of the protocol:
(§6)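 Freshly isolated T cells were stimulated with PHA mitogen and then infected with HIV HTLV-IIIB. Antiviral endpoint was p24 antigen at 10 days postinfection. Cell viability served as the toxicity endpoint.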

Data set [8] concerns U-937. The description is as §3. It counts as functional, Homo sapiens.
Data set [9] relates to T-cell. The description is as §5. It counts as functional, Homo sapiens. A digest of the protocol:
as §6

Data set [10] has as its system Mo. The data set is described as follows: (§7) In vitro Antiviral activity against MO cell lines. In kind it is functional, Homo sapiens. In short, it runs like this: (§8)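 Freshly isolated monocyte/macrophage cells were infected with the monocytotropic HIV Pan Data Strain (PDS). Antiviral endpoint was p24 viral antigen.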
Data set [11] relates to PBL. The data set is described as follows: (§9) In vitro Antiviral activity against PBL cell lines. As to conditions: Homo sapiens, read-out: ID50. It counts as functional.
The subject of data set [12] is PBL. Described as §9. In kind it is functional, Homo sapiens.
Data set [13] deals with Mo. Described as §7. In kind it is functional. As to conditions: Homo sapiens, read-out: ID50 (the source's name). A digest of the protocol:
as §8

Data set [14] relates to CCRF-CEM. The data set is described as follows: Cellular toxicity was measured in CEM cells after 8 days. It counts as functional, Homo sapiens.
Data set [15] deals with U-937. The data set is described as follows: (§10) In vitro antiviral activity against U937 cell lines. It counts as functional, Homo sapiens.
Data set [16] is described as follows: (§11) In vitro antiviral activity against (monocyte macrophages) cell lines. It counts as functional. As to conditions: Homo sapiens; read-out: ID50 (the source's name). A digest of the protocol:
as §8

Data set [17] relates to CCRF-CEM. The data set is described as follows: (§12) In vitro antiviral activity against CEM cell lines. It counts as functional. Particulars: Homo sapiens, read-out: ID50 (the source's name). In short, it runs like this: as §1
Data set [18] concerns U-937. The data set is described as §10. In kind it is functional. As to conditions: Homo sapiens, read-out: ID50 (the source's name).
The test system of data set [19] is PBL. The data set is described as follows: (§13) In vitro antiviral activity against PBL cell lines. In kind it is functional, Homo sapiens.
Data set [20] is described as follows: as §11. It counts as functional, Homo sapiens. A digest of the protocol:
as §8

The subject of data set [21] is T-cell. The data set is described as follows: (§14) In vitro antiviral activity against T-cells. In kind it is functional. Particulars: Homo sapiens, read-out: ID50 (the source's name). A digest of the protocol: as §6
Data set [22] has as its system PBL. Described as §13. It counts as functional. Particulars: Homo sapiens, read-out: ID50 (the source's name).
Data set [23] relates to CCRF-CEM. The data set is described as §12. In kind it is functional, Homo sapiens. A digest of the protocol: as §1
The test system of data set [24] is CCRF-CEM. The description is as §2. As to conditions: Homo sapiens, read-out: ID50 (the source's name). In kind it is functional. A digest of the protocol: as §1
In data set [25] the test system is T-cell. The description is as §14. In kind it is functional, Homo sapiens. In short, it runs like this:
as §6

The test system of data set [26] is CCRF-CEM. The data set is described as follows: Antiviral test was performed against HIV (LAV strain) on CEM cells using 30 tissue culture infectious units. In kind it is functional, Homo sapiens. In short, it runs like this:
as §1

≈ marks a conversion by molar mass, not a printed value. Where “and” joins values, the source holds several entries; their conditions need not be identical. Identical values can stand only once.

As to `Cc1cn([C@@H]2O[C@H](CO)C=C2F)c(=O)[nH]c1=O`, the “cytotoxic concentration in CEM cells” value with CCRF-CEM [1] was found to be 9.7 µg/mL. Besides, the IC50 in the data set on CCRF-CEM [2] was more than 25 µg/mL.

`Nc1ccn([C@@H]2O[C@H](CO)C[C@@H]2F)c(=O)n1`: the “cytotoxic concentration in CEM cells” value in the data set on CCRF-CEM [1] is >23 µg/mL and 61.9 µg/mL. The same molecule had an ID50 in the data set on CCRF-CEM [3] of 0.9 µg/mL (≈ 3.93 µM). Moreover, the IC50 in the data set on U-937 [4] is 0.14 µg/mL (≈ 0.611 µM); with T-cell [7] it was 0.33 µg/mL (≈ 1.44 µM); in the data set with PBL [11], less than 2 µg/mL; in the data set with CCRF-CEM [2], 2.3 µg/mL (≈ 10 µM); in the data set with Mo [13], 1 µg/mL (≈ 4.36 µM). The Toxicity in the data set filed under Homo sapiens [5] came to 37.6; in the data set filed under Homo sapiens [6] it was 0. The TCID50 in the data set on U-937 [8] was found to be 7.7 µg/mL; in the data set with T-cell [9] it was 10 µg/mL; with Mo [10], 3.3 µg/mL; in the data set with PBL [12], 11 µg/mL.

For the molecule `O=c1ccn(C2OC(CO)CC2F)c(=O)[nH]1` (stereo not drawn), the “cytotoxic concentration in CEM cells” value in the data set on CCRF-CEM [1] was 57 µg/mL. Moreover, the IC50 with CCRF-CEM [2] was more than 10 µg/mL.

As to `Nc1ccn([C@H]2CC[C@@H](CO)O2)c(=O)n1` [ZALCITABINE], the TCID50 with CCRF-CEM [14] was found to be 1.3 µg/mL. Besides, the IC50 in the data set on CCRF-CEM [2] came out at 0.007 µg/mL (≈ 0.0331 µM).

For the molecule `Cc1cn([C@@H]2O[C@H](CO)[C@@H](N=[N+]=[N-])[C@H]2F)c(=O)[nH]c1=O`, the “cytotoxic concentration in CEM cells” value with CCRF-CEM [1] came out at 2.6 µg/mL. For the same molecule, the IC50 in the data set with CCRF-CEM [2] was more than 28.5 µg/mL.

Take `Cc1cn([C@H]2C[C@H](N=[N+]=[N-])[C@@H](CO)O2)c(=O)[nH]c1=O` [ZIDOVUDINE]: the TCID50 in the data set on U-937 [15] is 7.5 µg/mL; in the data set with PBL [19], 3 µg/mL; in data set [20], 10 µg/mL; in the data set on CCRF-CEM [23] it was more than 3 µg/mL; in the data set on T-cell [25] it was 100 µg/mL. Further, the IC50 in data set [16] amounted to 0.1 µg/mL (≈ 0.374 µM); with CCRF-CEM [17] it was 0.03 µg/mL (≈ 0.112 µM); in the data set on U-937 [18], 0.03 µg/mL (≈ 0.112 µM); in the data set with T-cell [21], 0.033 µg/mL (≈ 0.123 µM); in the data set with PBL [22], 0.0003 µg/mL (≈ 0.00112 µM); in the data set on CCRF-CEM [2], 0.08 µg/mL (≈ 0.299 µM). The IC50 with CCRF-CEM [24] came to 0.53 µg/mL (≈ 1.98 µM). Moreover, the Toxicity in the data set listed under Homo sapiens [6] is 23.6.

As to `Nc1ccn([C@@H]2O[C@H](CO)C=C2F)c(=O)n1`, in the data set on CCRF-CEM [3], the ID50 is 10.9 µg/mL (≈ 48 µM). Further, the IC50 with CCRF-CEM [2] is 1.3 µg/mL (≈ 5.72 µM).

In the data set with CCRF-CEM [26], `Cc1cn([C@@H]2O[C@H](CO)C[C@H]2F)c(=O)[nH]c1=O` returned a TCID50 of more than 25 µg/mL. Further, the IC50 in the data set with CCRF-CEM [2] is more than 25 µg/mL.
